This is an account of results in publication PMC6933791 (ACS Omega, 2019).

For series [1], the system named is Na+/K+-ATPase α1,2,3 subunit of the porcine cortex. As to the kind of experiment: Na+/K+-ATPase inhibition assay. The class given is biochemical. The note with it: 0.1 μM compound, 30 min co-incubation, positive control = 100% activity. A digest of the protocol:
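Porcine cortex Na+/K+-ATPase (α1,2,3; 0.05 U/mL) was preincubated 30 min with test compound (0.1 μM) in 40 mM Tris–HCl pH 7.5, 80 mM NaCl, 1 mM EDTA and 8 mM MgAc2. ATP (4 mM) was then added and the reaction stopped after 30 min. Released Pi was read by malachite green at 600 nm after subtracting the no-enzyme control. Uninhibited enzyme defined 100% activity. Run in triplicate.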

Series [2] has as its system A549 cells. As to the kind of experiment: Cell binding of radiolabeled compound. Also on record: species or system human. In short, it runs like this:
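A549 and MRC-5 cells were grown in DMEM with 10% FBS and 1% penicillin/streptomycin (37 °C, 5% CO2), trypsinised, resuspended in PBS pH 7.4 and trypan-blue counted. Labelled test compound (0.1 μM), 99mTc-chelator alone (1.3 μM), or test compound plus 10-fold excess unlabelled cardenolide was shaken with 250 000 viable cells/tube (140 rpm, 120 min, 37 °C). Pellets were counted. Three biological × three technical replicates.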

The nature of series [3]: Biodistribution in healthy mice. It is filed as in vivo, BALB/c mice. The note with it: i.v.
A short description of series [4]: Blood clearance in healthy mice. The note with it: healthy BALB/c mice, i.v. tail vein. It is filed as in vivo. A digest of the protocol: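 Female BALB/c mice (20 g, 8 weeks old; n = 6 per time point) received 100 μL (3.7 MBq) of diluted 99mTc-labelled test compound (final volume 1800 μL) by tail vein. Blood was sampled at 5, 15, 30, 60, 120 and 240 min, weighed and counted for radioactivity. Percent injected dose per mL blood (%ID/mL) was plotted against time.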

Another series relates to MRC-5 cells. As to the kind of experiment: MTT cell viability assay, MRC-5. It is filed as cell-based. The note with it: read-out: IC50 non-tumor MRC-5 cell line, 48 h, human fetal lung fibroblast MRC-5.
Series [5] is described as follows: Radiochemical stability in saline. It is filed as physicochemical. The note with it: NaCl 0.9% (w/v), room temperature (23 °C), up to 24 h. In short, it runs like this:
(§1)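 The 99mTc-labelled test compound was incubated in 0.9% NaCl at 23 °C or in plasma at 37 °C with agitation. Samples were taken at 1, 2, 4, 8 and 24 h. Radiochemical purity was measured by TLC in acetone (free pertechnetate) and glacial acetic acid/water 15:85 (99mTcO2), with strips counted by scintillation. There were 6 samples per time point, each assessed in duplicate.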

Series [6] has as its system A549 cells. As to the kind of experiment: MTT cell viability assay, A549. It is filed as cell-based. The note with it: read-out: IC50 A549 cell line, 48 h, human non-small-cell lung cancer A549. In short, it runs like this: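 A549 cells (1 × 10^4/well), cultured in DMEM with 10% FBS and antibiotics, were exposed to a range of concentrations of the […] test compound for 48 h. MTT was added (1 mg/mL final) for 4 h at 37 °C, formazan was dissolved in DMSO, and absorbance was read at 570 nm. Cells given 0.5% DMSO defined 100% viability. IC50 came from dose–response curves.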

A short description of series [7]: Radiochemical stability in plasma. The note with it: 37 °C, under agitation, up to 24 h. The class given is in vitro ADME. A digest of the protocol: as §1

pIC50: −log10 of the molar value.

For `C[C@]12CC[C@H](O)C[C@H]1CC[C@@H]1[C@@H]2CC[C@]2(C)[C@@H](C3=CC(=O)OC3)CC[C@]12O` [DIG, digitoxigenin], the “Na+/K+-ATPase enzymatic activity remaining” value in series [1] is “less than 50%”.

For the compound `O=C(O)CN(CCN(CC(=O)O)CC(=O)O)CCN(CC(=O)O)CC(=O)O` [DTPA, diethylenetriaminepentaacetic acid], in series [1], the “Na+/K+-ATPase enzymatic activity remaining” value is “no influence”.

On to `O=C([O-])CN(CCN(CC(=O)[O-])CC(=O)[O-])CCN(CC(=O)[O-])CC(=O)[O-].[99Tc+4]` [^99mTc-DTPA, reference compound], for which the “Affinity to A549 cancer cells” value in the series with A549 cells [2] (1.3 μM, 2 h incubation, 37 °C) was “low affinity”.

On to ^99mTc-DTPA–digitoxigenin, for which, in series [3] (30 min), the “Biodistribution, blood” value is given as 0.51 %ID/g; the “Biodistribution, heart” value turned out to be 0.31 %ID/g; the “Biodistribution, intestine” value amounted to 24.97 %ID/g; the “Biodistribution, kidney” value was found to be 1.64 %ID/g. For the same compound, in series [3] (30 min), the “Biodistribution, liver” value came out at 4.74 %ID/g; the “Biodistribution, lungs” value amounted to 1.46 %ID/g; the “Biodistribution, muscle” value turned out to be 0.50 %ID/g; the “Biodistribution, spleen” value is recorded as 0.90 %ID/g. In addition, in series [3] (30 min), the “Biodistribution, thyroid” value worked out at 0.59 %ID/g. Also, in series [3] (2 h), the “Biodistribution, blood” value worked out at 0.43 %ID/g; the “Biodistribution, heart” value was determined as 0.32 %ID/g; the “Biodistribution, intestine” value was found to be 27.06 %ID/g; the “Biodistribution, kidney” value amounted to 1.48 %ID/g. In series [3] (2 h), the “Biodistribution, liver” value was 2.34 %ID/g; the “Biodistribution, lungs” value is given as 0.6 %ID/g; the “Biodistribution, muscle” value worked out at 0.26 %ID/g; the “Biodistribution, spleen” value was 0.85 %ID/g. The “Biodistribution, thyroid” value in series [3] (2 h) is listed as 0.59 %ID/g. The Blood half-life in series [4] was 11.7 min. The negative-log IC50 (pIC50) in the series with MRC-5 cells was 6.11. The “Na+/K+-ATPase enzymatic activity remaining” value in series [1] is listed as “less than 50%”. The “Radiochemical stability in saline” value in series [5] is given as “remained stable”. The “Binding to A549 cells when co-incubated with free digitoxigenin” value with A549 cells [2] (0.1 μM, 10-fold excess of free digitoxigenin, 2 h) was “reduced to the rate of non-tumor MRC-5 cells”. Further, in the series on A549 cells [2] (0.1 μM, 2 h incubation, 37 °C), the “Binding to A549 cells compared with non-tumor MRC-5 cells” value is “significantly higher binding”. For the same compound, the negative-log IC50 (pIC50) with A549 cells [6] is 6.92. In series [7], the “Radiochemical stability in plasma” value is recorded as “remained stable”.
